Series [1] has as its system Rattus norvegicus. In words: Antagonist activity at 5HT3 receptor in urethane-anesthetized Sprague-Dawley rat assessed as attenuation of 1-phenylbiguanide-induced bradycardia at 50 ug/kg, iv administered 5 mins before 1-phenylbiguanide challenge measured after 30 mins post-treatment by von Bezold-Jarisch reflex test. The format is functional. The arrangement: scale not given: the % may be the effect or the level left.

Series [2] addresses T1, 5-hydroxytryptamine receptor 3A (Cavia porcellus) (UniProt O70212).
T1 sequence (whole entry): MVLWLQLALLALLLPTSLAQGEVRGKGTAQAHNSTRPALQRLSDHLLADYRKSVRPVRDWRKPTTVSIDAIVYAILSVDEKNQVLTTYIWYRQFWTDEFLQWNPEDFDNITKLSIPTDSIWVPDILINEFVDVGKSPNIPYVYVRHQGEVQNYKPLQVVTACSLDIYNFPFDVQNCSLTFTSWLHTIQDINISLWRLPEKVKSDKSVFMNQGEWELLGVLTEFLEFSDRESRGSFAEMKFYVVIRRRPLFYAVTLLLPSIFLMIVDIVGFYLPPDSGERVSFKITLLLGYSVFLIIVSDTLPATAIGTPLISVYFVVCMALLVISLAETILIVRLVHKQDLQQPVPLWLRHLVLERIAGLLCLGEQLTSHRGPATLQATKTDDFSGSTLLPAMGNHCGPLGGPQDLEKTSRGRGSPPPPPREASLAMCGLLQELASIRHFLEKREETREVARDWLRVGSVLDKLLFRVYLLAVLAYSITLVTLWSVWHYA
The experiment in a line: Agonist activity at 5HT3 receptor in spontaneously beating guinea pig right atrium assessed as positive chronotropic potency at 100 uM. It counts as functional, tissue-based. To be noted: Cardiac atrium. Summed up:
(§1)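 Guinea pig left and right atria were hung in a 15 mL bath of PSS (pH 7.4, 95% O2-5% CO2, 35 °C) with ketanserin 1 µM. The right atrium beat spontaneously; the left was paced at 1 Hz. Cumulative doses (0.1-100 µM; DMSO ≤0.3%) were added after 45-60 min stabilization. Rate or isometric force was recorded. EC50 came from Probit analysis, n≥4. Intrinsic activity was taken relative to 5-HT.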

Series [3] concerns the target T2, 5-hydroxytryptamine receptor 3A (Rattus norvegicus, UniProt P35563).
T2 sequence (P35563 whole entry): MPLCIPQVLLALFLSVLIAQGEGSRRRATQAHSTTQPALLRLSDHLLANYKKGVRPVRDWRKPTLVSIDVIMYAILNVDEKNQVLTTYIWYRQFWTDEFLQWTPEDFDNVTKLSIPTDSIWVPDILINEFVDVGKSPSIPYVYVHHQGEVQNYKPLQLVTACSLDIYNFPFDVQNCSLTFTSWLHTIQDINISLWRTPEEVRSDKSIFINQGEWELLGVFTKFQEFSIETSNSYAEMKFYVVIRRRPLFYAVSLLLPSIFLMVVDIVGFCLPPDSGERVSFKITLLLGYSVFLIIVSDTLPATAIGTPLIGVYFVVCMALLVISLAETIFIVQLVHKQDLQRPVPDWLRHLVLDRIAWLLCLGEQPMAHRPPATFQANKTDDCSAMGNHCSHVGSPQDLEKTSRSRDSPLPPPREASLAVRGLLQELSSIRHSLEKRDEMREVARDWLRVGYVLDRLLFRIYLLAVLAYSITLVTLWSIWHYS
In words: Displacement of [3H]LY278584 from 5HT3 receptor in rat cortical homogenate. A general note: Displacement assays read how much labelled ligand stays bound in the presence of the test substance.

Series [4] relates to Rattus norvegicus. In words: Antagonist activity at 5HT3 receptor in iv dosed urethane-anesthetized Sprague-Dawley rat assessed as inhibition of 1-phenylbiguanide-induced bradycardia administered 5 mins before 1-phenylbiguanide challenge measured after 5 to 30 mins post-treatment by von Bezold-Jarisch reflex test. The format is functional.
Series [5] deals with T1, 5-hydroxytryptamine receptor 3A (Cavia porcellus). The experiment in a line: Agonist activity at 5HT3 receptor in voltage-stimulated guinea pig left atrium assessed as positive inotropic potency at 100 uM. It counts as functional, tissue-based. The note with it: Cardiac atrium. Summed up:
as §1

Series [6] has the same target. In words: Agonist activity at 5HT3 receptor in guinea pig thoracic aorta assessed as positive contractility potency at 100 uM. The format is functional, tissue-based. Summed up:
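Guinea pig aortic helicoidal strips in PSS at 35 °C, aerated, under 1 g resting force, washed every 20 min for 1 h. Compounds added cumulatively 0.1-100 µM (DMSO vehicle); isometric contraction recorded.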

In series [7] the target is T3, 5-hydroxytryptamine receptor 3A (Cavia porcellus, UniProt O70212).
T3 sequence (O70212 whole entry): T1 sequence (whole entry)
The experiment in a line: Antagonist activity at 5HT3 receptor in spontaneously beating guinea pig right atrium assessed as inhibition of serotonin-induced maximum response by noncompetitive binding assay. It counts as tissue-based, Cardiac atrium. Summed up:
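Spontaneously beating guinea pig right atrium; 5-HT concentration-response curves (0.001-1.0 µM) before and after 30 min antagonist exposure at three concentrations. IC50 is inhibition of 50% of maximal 5-HT response, Probit analysis, n = 4-6.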

Series [8] in a line: Ratio of drug level in brain to plasma in rat at 5 mg/kg. The format is ADME, organism-based. Set-up: dose 5 mg/kg.

In general, Ki refers to the equilibrium dissociation constant of an inhibitor or competing ligand from its target. The IC50 is the concentration that inhibits the measured activity by half. Usually Kp stands for the ratio of the level in a tissue or fluid to that in plasma or blood.

Active and inactive are the calls of the source. The rule behind the calls is not given here.

For the molecule `NC(=O)CN1CCN(c2nc3cc(F)ccc3n3cccc23)CC1`, the Activity in the series on Rattus norvegicus [1] was found to be 35%. The pD2 result in series [2], in series [5] and in series [6] was “inactive” throughout. This molecule returned a Ki in series [3] of 0.0073 µM. Besides, in the series on Rattus norvegicus [4], the ID50 entry was “Dose-dependent effect”. The ED50 in the series on Rattus norvegicus [4] (read-out: ID50 (the source's name)) is 0.075 mg/kg. In addition, the IC50 in series [7] is 11.2 µM.
Regarding `O=C(O)CN1CCN(c2nc3cccc(F)c3n3cccc23)CC1`, in series [8], the Kp came out at 0.1.

Values taken from ChEMBL document CHEMBL1136924 (J Med Chem, 2009).
